Data published in ChEMBL document CHEMBL1131301, “Tyrosine kinase inhibitors. 14. Structure-activity relationships for methylamino-substituted derivatives of 4-[(3-bromophenyl)amino]-6-(methylamino)-pyrido[3,4-d]pyrimidine (PD 158780), a potent and specific inhibitor of the tyrosine kinase activity of receptors for the EGF family of growth factors” (J Med Chem, 1998).
In brackets after ≈: the same amount, converted by molar mass.

Legend:
[1] = biological target: T1, Epidermal growth factor receptor (Homo sapiens, UniProt P00533); test: Inhibit of phosphorylation of a tyrosine/glutamic acid copolymer by epidermal growth factor receptor prepared from human A431 carcinoma cell vesicles by immunoaffinity chromatography.
[2] = Aqueous solubility ([…] degree C); type: physicochemical; conditions: for solubility: water, read-out: S; for S: buffer
[3] = biological target: T1, Epidermal growth factor receptor; test: Inhibition of autophosphorylation of epidermal growth factor receptor in A431 cells in culture
A-431 [4] = test: Difference in days for treated (T) and control (C) A431 tumor fragments to reach 750 mg in mice at 25 mg/kg intraperitoneal dose, administration days 7-21
Mus musculus [5] = test: Weight change of EGFR tumor bearing mice at 25 mg/kg ip dose, days 1-15 administration; type: functional; conditions: route intraperitoneal
MCF7 [6] = test: Difference in days for treated (T) and control (C) MCF-7 tumor fragments to reach 750 mg in mice at 25 mg/kg ip dose, administration days 1-15; type: functional; conditions: route intraperitoneal
Mus musculus [7] = test: Ratio of treated and control EGFR median tumor mass*100% in mice at 25 mg/kg ip dose, days 1-15 administration; type: functional; conditions: route intraperitoneal
How it was run: (§1)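 Nude mice (NCr nu/nu, 18-22 g) were randomized and implanted sc with tumor fragments in the right axilla on day 0. Tumor lines were A431 epidermoid, NIH 3T3 fibroblasts transfected with human EGFR, and MCF-7 breast. Dosing was ip or oral, by average cage weight, with 6 mice/dose group. Vehicle was 6% dimethylacetamide/94% 50 mM sodium lactate pH 4.0 (suspension), or isethionate salt in water.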

Insulin receptor = Insulin receptor (Homo sapiens, UniProt P06213); test: Inhibition of insulin receptor(IR); type: functional
Mus musculus [8] = test: Difference in days for treated (T) and control (C) EGFR tumor fragments to reach 750 mg in mice at 200 mg/kg peroral dose, administration days 1-15; type: functional; conditions: route oral
[9] = biological target: Receptor tyrosine-protein kinase erbB-2 (Homo sapiens, UniProt P04626); test: Inhibition of heregulin-dependent autophosphorylation of ErbB2 receptor in MDA-MB-453 cells; type: functional, cell-based
A-431 [10] = test: Ratio of treated and control A431 median tumor mass*100% in mice at 25 mg/kg peroral dose, days 7-21 administration; type: functional; conditions: route intraperitoneal, in the assay text read “intraperitoneal” for “peroral”; how it was run: as §1
MCF7 [11] = test: Weight change in MCF-7 tumor bearing mice at 25 mg/kg ip dose, days 1-15 administration; type: functional; conditions: route intraperitoneal
Mus musculus [12] = test: Weight change of EGFR tumor bearing mice at 200 mg/kg peroral dose, days 1-15 administration; type: functional, organism-based; parameters: dose 200 mg/kg
Mus musculus [13] = test: Difference in days for treated (T) and control (C) EGFR tumor fragments to reach 750 mg in mice at 25 mg/kg ip dose, administration days 1-15; type: functional; conditions: route intraperitoneal
[14] = biological target: T1, Epidermal growth factor receptor; test: (§2) Inhibition of tyrosine/glutamic acid copolymer phosphorylation by epidermal growth factor receptor prepared of human A431
[15] = Inhibition of Platelet-derived growth factor receptor (PDGFR); type: functional
[16] = biological target: T1, Epidermal growth factor receptor; test: Inhibition of EGF-dependent autophosphorylation of EGF-R in A431 cells
MCF7 [17] = test: Net reduction in MCF-7 tumor burden between the first and last treatments in mice at 25 mg/kg ip dose, days 1-15 administration; type: functional; conditions: route intraperitoneal
How it was run: (§3)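 NCr nu/nu nude mice (18-22 g) were randomized and implanted sc with A431 epidermoid, human-EGFR-transfected NIH 3T3 fibroblast, or MCF-7 breast tumor fragments in the right axilla on day 0. Dosing was ip or oral, by average cage weight, with 6 mice per dose group. Log net cell kill is the net reduction in tumor burden between the first and last treatments.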

[18] = biological target: Fibroblast growth factor receptor (Homo sapiens, UniProt P22607+P11362+P22455+P21802); test: Inhibition of fibroblast growth factor receptor(FGFR); type: functional
[19] = biological target: Proto-oncogene tyrosine-protein kinase Src (Homo sapiens, UniProt P12931); test: Inhibition of c-Src tyrosine kinase; type: functional
Mus musculus [20] = test: Log net cell kill of A431 tumor bearing mice at 25 mg/kg intraperitoneal dose, days 7-21 administration
[21] = biological target: T1, Epidermal growth factor receptor; test: as §2; remark: listed apart in the source
MCF7 [22] = test: Ratio of treated and control MCF-7 median tumor mass*100% in mice at 25 mg/kg ip dose, days 1-15 administration; type: functional; conditions: route intraperitoneal; how it was run: as §1
Mus musculus [23] = test: Ratio of treated and control EGFR median tumor mass*100% in mice at 200 mg/kg peroral dose, days 1-15 administration; type: functional; conditions: route oral; how it was run: as §1
A-431 [24] = test: Weight change in A431 tumor bearing mice at 25 mg/kg ip dose, days 7-21 administration; type: functional; conditions: route intraperitoneal
Mus musculus [25] = test: Net reduction in EGFR tumor burden between the first and last treatments in mice at 25 mg/kg ip dose, days 1-15 administration; type: functional; conditions: route intraperitoneal; how it was run: as §3
Mus musculus [26] = test: Weight change of EGFR tumor bearing mice at 38 mg/kg ip dose, days 1-15 administration; type: functional; conditions: route intraperitoneal
Mus musculus [27] = test: Difference in days for treated (T) and control (C) EGFR tumor fragments to reach 750 mg in mice at 38 mg/kg ip dose, administration days 1-15; type: functional; conditions: route intraperitoneal
Mus musculus [28] = test: Ratio of the median treated EGFR tumor mass (mg)/median control mass*100% in mice at 38 mg/kg dose, ip b.i.d. days 1-15 administration; type: functional; conditions: route intraperitoneal; how it was run: as §1

T1 sequence (P00533 whole entry): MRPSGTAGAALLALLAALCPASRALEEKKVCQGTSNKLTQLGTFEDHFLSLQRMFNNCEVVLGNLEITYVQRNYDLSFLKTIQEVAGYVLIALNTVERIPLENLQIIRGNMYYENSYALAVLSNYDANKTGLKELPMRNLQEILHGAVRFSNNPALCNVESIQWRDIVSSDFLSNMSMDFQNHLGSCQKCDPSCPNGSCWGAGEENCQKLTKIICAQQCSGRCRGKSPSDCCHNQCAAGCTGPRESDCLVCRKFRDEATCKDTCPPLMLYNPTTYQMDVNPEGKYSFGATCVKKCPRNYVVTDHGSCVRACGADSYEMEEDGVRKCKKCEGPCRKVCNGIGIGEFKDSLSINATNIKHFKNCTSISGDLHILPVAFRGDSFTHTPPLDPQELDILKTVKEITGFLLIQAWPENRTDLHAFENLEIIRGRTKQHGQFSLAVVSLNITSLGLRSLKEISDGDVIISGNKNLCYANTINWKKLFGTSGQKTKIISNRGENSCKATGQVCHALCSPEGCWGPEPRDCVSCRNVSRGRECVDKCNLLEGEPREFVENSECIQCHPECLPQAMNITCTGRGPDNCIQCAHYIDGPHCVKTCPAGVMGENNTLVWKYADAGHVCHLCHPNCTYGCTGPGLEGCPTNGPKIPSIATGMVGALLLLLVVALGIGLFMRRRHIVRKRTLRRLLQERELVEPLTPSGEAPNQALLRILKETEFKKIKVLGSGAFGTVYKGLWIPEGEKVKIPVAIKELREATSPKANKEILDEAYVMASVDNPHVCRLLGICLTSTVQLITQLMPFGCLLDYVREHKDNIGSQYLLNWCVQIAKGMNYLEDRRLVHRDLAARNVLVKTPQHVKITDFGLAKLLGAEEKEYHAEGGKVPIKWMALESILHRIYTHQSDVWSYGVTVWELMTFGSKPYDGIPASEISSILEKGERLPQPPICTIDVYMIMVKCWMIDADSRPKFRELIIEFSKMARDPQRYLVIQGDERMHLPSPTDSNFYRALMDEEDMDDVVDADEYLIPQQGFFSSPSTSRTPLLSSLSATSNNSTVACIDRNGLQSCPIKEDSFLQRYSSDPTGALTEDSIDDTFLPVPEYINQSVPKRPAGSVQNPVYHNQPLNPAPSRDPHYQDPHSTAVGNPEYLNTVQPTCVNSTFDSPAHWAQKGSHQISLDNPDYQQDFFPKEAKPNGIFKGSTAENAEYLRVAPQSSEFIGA
Sequence of Proto-oncogene tyrosine-protein kinase Src (P12931 2-536 limits assumed): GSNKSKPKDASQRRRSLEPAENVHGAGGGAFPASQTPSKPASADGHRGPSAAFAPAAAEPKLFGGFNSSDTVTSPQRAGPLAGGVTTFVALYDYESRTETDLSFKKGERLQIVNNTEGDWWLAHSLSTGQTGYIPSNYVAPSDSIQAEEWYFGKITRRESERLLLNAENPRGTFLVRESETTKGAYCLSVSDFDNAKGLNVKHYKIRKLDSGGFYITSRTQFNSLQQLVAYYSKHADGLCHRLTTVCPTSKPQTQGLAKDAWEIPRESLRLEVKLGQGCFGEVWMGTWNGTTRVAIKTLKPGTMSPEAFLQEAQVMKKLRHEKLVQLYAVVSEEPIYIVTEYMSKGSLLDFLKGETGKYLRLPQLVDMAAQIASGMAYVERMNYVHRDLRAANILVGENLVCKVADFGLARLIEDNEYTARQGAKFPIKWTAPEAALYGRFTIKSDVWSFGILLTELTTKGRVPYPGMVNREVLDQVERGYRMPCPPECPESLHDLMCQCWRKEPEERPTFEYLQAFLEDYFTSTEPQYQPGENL
Sequence of Insulin receptor (P06213 28-758 limits assumed): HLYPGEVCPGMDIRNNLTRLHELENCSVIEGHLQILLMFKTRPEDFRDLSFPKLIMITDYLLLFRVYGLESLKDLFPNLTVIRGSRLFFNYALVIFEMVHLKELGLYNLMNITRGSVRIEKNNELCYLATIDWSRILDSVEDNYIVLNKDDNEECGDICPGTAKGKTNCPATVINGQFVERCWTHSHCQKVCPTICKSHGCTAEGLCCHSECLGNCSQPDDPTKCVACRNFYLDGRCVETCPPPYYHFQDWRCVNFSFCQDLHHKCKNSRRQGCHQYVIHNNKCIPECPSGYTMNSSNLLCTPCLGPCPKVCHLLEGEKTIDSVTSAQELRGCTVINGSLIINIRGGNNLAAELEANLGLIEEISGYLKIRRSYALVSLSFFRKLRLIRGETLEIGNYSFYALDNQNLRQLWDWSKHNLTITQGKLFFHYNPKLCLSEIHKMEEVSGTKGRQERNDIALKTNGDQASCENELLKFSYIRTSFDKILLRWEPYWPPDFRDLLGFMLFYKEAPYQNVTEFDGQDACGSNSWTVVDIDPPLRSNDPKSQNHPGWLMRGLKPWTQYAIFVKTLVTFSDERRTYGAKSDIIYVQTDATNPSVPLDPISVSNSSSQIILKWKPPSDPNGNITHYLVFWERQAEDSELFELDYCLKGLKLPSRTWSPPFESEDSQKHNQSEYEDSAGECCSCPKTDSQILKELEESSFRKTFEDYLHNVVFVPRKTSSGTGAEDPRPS
Sequence of Insulin receptor (P06213 763-1382 limits assumed): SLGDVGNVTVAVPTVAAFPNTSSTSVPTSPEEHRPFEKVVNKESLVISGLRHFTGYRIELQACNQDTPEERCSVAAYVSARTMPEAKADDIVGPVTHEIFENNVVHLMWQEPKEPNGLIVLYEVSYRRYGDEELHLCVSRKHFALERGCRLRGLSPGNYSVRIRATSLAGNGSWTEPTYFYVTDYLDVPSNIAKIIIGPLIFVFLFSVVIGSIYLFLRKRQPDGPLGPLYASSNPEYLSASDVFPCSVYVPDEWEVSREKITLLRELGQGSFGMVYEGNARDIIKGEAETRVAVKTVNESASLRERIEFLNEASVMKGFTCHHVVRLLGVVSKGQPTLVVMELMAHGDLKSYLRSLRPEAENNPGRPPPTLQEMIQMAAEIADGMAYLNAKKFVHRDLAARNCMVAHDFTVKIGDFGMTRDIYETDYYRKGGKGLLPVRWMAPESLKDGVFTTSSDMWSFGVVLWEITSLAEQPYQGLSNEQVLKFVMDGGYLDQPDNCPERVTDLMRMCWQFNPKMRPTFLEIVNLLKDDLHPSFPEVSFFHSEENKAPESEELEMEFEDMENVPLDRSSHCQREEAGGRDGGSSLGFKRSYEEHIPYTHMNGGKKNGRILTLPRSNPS
Sequence of Receptor tyrosine-protein kinase erbB-2 (P04626 whole entry): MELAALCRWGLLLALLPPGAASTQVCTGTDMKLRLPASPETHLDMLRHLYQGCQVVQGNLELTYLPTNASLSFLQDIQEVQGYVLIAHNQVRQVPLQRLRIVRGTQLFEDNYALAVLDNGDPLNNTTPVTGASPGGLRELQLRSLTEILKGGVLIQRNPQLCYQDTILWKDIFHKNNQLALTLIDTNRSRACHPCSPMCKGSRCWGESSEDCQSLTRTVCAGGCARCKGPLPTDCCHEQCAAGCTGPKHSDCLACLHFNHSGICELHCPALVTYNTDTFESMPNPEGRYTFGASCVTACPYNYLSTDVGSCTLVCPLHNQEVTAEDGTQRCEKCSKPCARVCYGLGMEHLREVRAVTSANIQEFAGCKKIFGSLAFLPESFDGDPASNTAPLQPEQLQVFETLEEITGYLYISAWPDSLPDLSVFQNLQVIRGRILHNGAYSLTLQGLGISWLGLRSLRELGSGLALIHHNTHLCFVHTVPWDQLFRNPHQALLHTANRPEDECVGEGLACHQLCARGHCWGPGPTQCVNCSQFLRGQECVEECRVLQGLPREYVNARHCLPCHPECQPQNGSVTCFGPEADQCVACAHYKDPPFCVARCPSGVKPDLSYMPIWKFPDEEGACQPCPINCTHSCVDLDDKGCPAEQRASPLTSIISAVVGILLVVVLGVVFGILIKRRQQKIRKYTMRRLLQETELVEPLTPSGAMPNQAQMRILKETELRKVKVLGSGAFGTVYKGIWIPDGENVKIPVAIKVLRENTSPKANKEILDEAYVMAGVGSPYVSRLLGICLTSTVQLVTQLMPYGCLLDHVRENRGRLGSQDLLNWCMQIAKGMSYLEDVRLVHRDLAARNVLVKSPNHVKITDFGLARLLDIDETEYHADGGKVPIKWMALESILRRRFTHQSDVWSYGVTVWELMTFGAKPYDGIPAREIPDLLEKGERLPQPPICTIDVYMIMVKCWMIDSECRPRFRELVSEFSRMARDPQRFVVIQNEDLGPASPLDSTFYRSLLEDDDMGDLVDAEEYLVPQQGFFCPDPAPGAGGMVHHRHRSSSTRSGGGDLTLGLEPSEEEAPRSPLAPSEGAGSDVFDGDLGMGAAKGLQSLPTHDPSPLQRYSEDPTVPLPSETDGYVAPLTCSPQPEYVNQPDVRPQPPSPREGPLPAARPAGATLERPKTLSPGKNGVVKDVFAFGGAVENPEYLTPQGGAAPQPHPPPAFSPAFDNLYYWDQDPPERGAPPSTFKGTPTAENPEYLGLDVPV

Brc1cccc(Nc2ncnc3cnc(NCCc4c[nH]cn4)cc23)c1
IC50 [1]: 0.78 nM
solubility [2]: 15 mM (≈ 6150 µg/mL)
IC50 [3]: 6.3 nM

CN1CCN(c2cc3c(Nc4cccc(Br)c4)ncnc3cn2)CC1
IC50 [1]: 6.4 nM
solubility [2]: 2.5 mM (≈ 998 µg/mL)
IC50 [3]: 102 nM

Brc1cccc(Nc2ncnc3cnc(NCCc4ccccn4)cc23)c1
IC50 [1]: 1.2 nM
solubility [2]: 17 mM (≈ 7160 µg/mL)
IC50 [3]: 8.1 nM

OCCN(CCO)CCCNc1cc2c(Nc3cccc(Br)c3)ncnc2cn1
IC50 [1]: 0.35 nM
solubility [2]: 20 mM (≈ 9230 µg/mL)
IC50 [3]: 230 nM

OCC(O)CNc1cc2c(Nc3cccc(Br)c3)ncnc2cn1 (stereo not given)
IC50 [1]: 0.18 nM
solubility [2]: 0.21 mM (≈ 82 µg/mL)

CN(C)CCN(C)c1cc2c(Nc3cccc(Br)c3)ncnc2cn1
solubility [2]: 39 mM (≈ 15700 µg/mL)

Cc1cccc(Nc2ncnc3cnc(NCCc4c[nH]cn4)cc23)c1
IC50 [1]: 1.3 nM
S [2]: > 30 mM

CCN(CC)CC(O)CNc1cc2c(Nc3cccc(Br)c3)ncnc2cn1 (stereo not given)
T-C (A-431 [4]): 5 days
Weight change (Mus musculus [5]): -0.9 g
T-C (MCF7 [6]): 3.3 days
T/C (Mus musculus [7]): 44%
IC50 (Insulin receptor): > 50000 nM
T-C (Mus musculus [8]): 0 days
IC50 [9]: 1100 nM
solubility [2]: 36 mM (≈ 16000 µg/mL)
T/C (A-431 [10]): 62%
Weight change (MCF7 [11]): -0.3 g
Weight change (Mus musculus [12]): Weight gain
T-C (Mus musculus [13]): 5 days
IC50 [14]: 4.6 nM
IC50 [15]: > 50000 nM
IC50 [16]: 28 nM
IC50 [3]: 28 nM
Net cell kill (MCF7 [17]): -0.6 log10
IC50 [18]: > 50000 nM
IC50 [19]: > 50000 nM
Log net cell kill (Mus musculus [20]): -0.5 log10
IC50 [21]: 4.6 nM
T/C (MCF7 [22]): 77%
T/C (Mus musculus [23]): 94%
Weight change (A-431 [24]): -0.7 g
Net cell kill (Mus musculus [25]): -0.9 log10

CN1CCN(NCCCNc2cc3c(Nc4cccc(Br)c4)ncnc3cn2)CC1
solubility [2]: 32 mM (≈ 15100 µg/mL)

CN(CCO)CCNc1cc2c(Nc3cccc(Br)c3)ncnc2cn1
IC50 [1]: 1.7 nM
S [2]: > 45 mM
IC50 [3]: 27 nM

Cc1cccc(Nc2ncnc3cnc(N(C)C)cc23)c1
IC50 [1]: 2.8 nM
solubility [2]: 0.02 mM (≈ 5.59 µg/mL)

CNc1cc2c(Nc3cccc(C)c3)ncnc2cn1
Weight change (Mus musculus [26]): -0.9 g
T-C (Mus musculus [27]): 2 days
IC50 [3]: 23 nM
T/C (Mus musculus [28]): 68%
IC50 [21]: 0.45 nM

O=C(O)CCNc1cc2c(Nc3cccc(Br)c3)ncnc2cn1
IC50 [1]: 0.27 nM
solubility [2]: 38 mM (≈ 14800 µg/mL)
IC50 [3]: 449 nM

Brc1cccc(Nc2ncnc3cnc(NCCCN4CCOCC4)cc23)c1
IC50 [1]: 1 nM
S [2]: > 44 mM
IC50 [3]: 5.9 nM

Brc1cccc(Nc2ncnc3cnc(NCc4cccnc4)cc23)c1
IC50 [1]: 1.5 nM
solubility [2]: 12 mM (≈ 4890 µg/mL)
IC50 [3]: 13 nM

CN(C)CCCCNc1cc2c(Nc3cccc(Br)c3)ncnc2cn1
IC50 [1]: 1.8 nM
solubility [2]: 38 mM (≈ 15800 µg/mL)
IC50 [3]: 19 nM
